This is an account of results in PubChem BioAssay AID588558 (Sanford-Burnham Center for Chemical Genomics, 2011).

This experiment relates to CHO-XBP1 cytotoxicity, ATPlite luminescence, 24 h. Nature of the experiment: CHO-XBP1 cell viability loss – 24 h exposure, ATPlite luminescence, cytotoxicity control for UPR apoptotic arm activator project, SAR follow-up (AID 588558). Put shortly: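 System: CHO-XBP1 cells (Chinese hamster ovary XBP1 reporter line); Input: 1000 CHO-XBP1 cells per well; Buffer or medium: F12 with 10% FBS; Compound: dose series, DMSO ≤1%; Incubation: 24 h compound exposure at 37 °C; Detection: ATPLite 1-Step luminescence; Controls: tunicamycin 10 µg/mL positive control.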

Activity calls are given as the source filed them.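 The calls were made as follows: active = mean IC50 of 20 µM or lower in the 24 hour cytotoxicity test; inactive = the rest.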

The term IC50 denotes the midpoint of a concentration-inhibition curve. Take `O=C(Nc1ccc(S(=O)(=O)C2CCOCC2)cc1)c1ccc([N+](=O)[O-])o1`: the IC50 is 37600 nM (inactive).
Under `O=C(Nc1nc2ccc(C(F)(F)F)cc2s1)c1ccccn1` stands 970 nM.
Under `CC1(C)CCN(S(=O)(=O)c2ccc(NC(=O)c3ccc([N+](=O)[O-])o3)cc2)CC1` stands 18000 nM; under `O=C(Nc1nc2cccc(F)c2s1)c1ccccn1`, 1760 nM; under `O=C(Nc1nc2ccc(F)cc2s1)c1ccccn1`, 1990 nM.
As for `O=C(Nc1ccc(S(=O)(=O)N2CCOCC2)cc1)c1ccc([N+](=O)[O-])s1`, the figure is > 80000 nM (inactive); as for `CC1CCN(S(=O)(=O)c2ccc(NC(=O)c3ccc([N+](=O)[O-])o3)cc2)CC1`, 32200 nM (inactive); as for `O=C(Nc1ccc(S(=O)(=O)N2CCNCC2)cc1)c1ccc([N+](=O)[O-])o1`, > 80000 nM (inactive).
On to `O=C(Nc1nc2c(F)cccc2s1)c1ccccn1`, for which the IC50 is 1420 nM.
As for `O=C(Nc1nc2cc(F)c(F)cc2s1)c1ccccn1`, the figure is 1810 nM; as for `O=C(Nc1ccc(S(=O)(=O)c2ccccc2)cc1)c1ccc([N+](=O)[O-])o1`, 18500 nM.
As for `CC1CN(S(=O)(=O)c2ccc(NC(=O)c3ccc([N+](=O)[O-])o3)cc2)CC(C)O1` (stereo not given), the figure is 34900 nM (inactive).
Under `O=C(Nc1nc2cc(F)cc(F)c2s1)c1ccccn1` stands 1050 nM.
In the case of `O=C(Nc1nc2cc(F)ccc2s1)c1ccccn1`, the IC50 is 1260 nM.
Under `O=C(Nc1nc2c(F)c(F)ccc2s1)c1ccccn1` stands 1350 nM; under `CC(C)(C)C1CCN(S(=O)(=O)c2ccc(NC(=O)c3ccc([N+](=O)[O-])o3)cc2)CC1`, 2680 nM.
Under `O=C(Nc1ccc(S(=O)(=O)N2CCOCC2)cc1)c1ccc([N+](=O)[O-])o1` stands 32300 nM (inactive); under `O=C(Nc1ccc(S(=O)(=O)N2CCC(F)CC2)cc1)c1ccc([N+](=O)[O-])o1`, 24700 nM (inactive).
Under `O=C(Nc1nc2ccc(F)c(F)c2s1)c1ccccn1` stands 1190 nM.
In the case of `O=C(Nc1ccc(S(=O)(=O)N2CCCC2)cc1)c1ccc([N+](=O)[O-])o1`, the IC50 was 19200 nM.
Under `O=C(Nc1nc2c(F)ccc(F)c2s1)c1ccccn1` stands 1060 nM; under `O=C(Nc1ccc(S(=O)(=O)N2CCCCC2)cc1)c1ccc([N+](=O)[O-])o1`, > 80000 nM (inactive).
As for `O=C(Nc1nc2c(F)cc(F)cc2s1)c1ccccn1`, the figure is 1590 nM; as for `O=C(Nc1ccc(S(=O)(=O)C2CCCCC2)cc1)c1ccc([N+](=O)[O-])o1`, 22100 nM (inactive).
Under `O=C(Nc1ccc(S(=O)(=O)N2CCC(O)CC2)cc1)c1ccc([N+](=O)[O-])o1` stands 27900 nM (inactive); under `O=C(Nc1ccc(S(=O)(=O)N2CCC3(CCCCC3)CC2)cc1)c1ccc([N+](=O)[O-])o1`, 9050 nM.
For `O=C(Nc1nc2ccc(Cl)cc2s1)c1ccccn1`, the IC50 is 1360 nM.
As for `O=C(Nc1nc2c(Cl)cc(Cl)cc2s1)c1ccccn1`, the figure is 8770 nM; as for `Cc1cc(C)c2nc(NC(=O)c3ccccn3)sc2c1`, 3750 nM; as for `O=C(Nc1ccc(S(=O)(=O)N2CCC(Cl)CC2)cc1)c1ccc([N+](=O)[O-])o1`, > 80000 nM (inactive).
